This passage reports yeast fitness results from the RNAGym collection of RNA variant scans (doi:10.1126/science.aae0568).

This sample holds only a part of the variants without activity.

First the molecules themselves.
B1: tRNA (parent)
chain: GUUCCGUUGGCGUAAUGGUAACGCGUCUCCCUCCUAAGGAGAAGACUGCGGGUUCGAGUCCCGUACGGAACG

In the data set the parent is B1. Put plainly: yeast fitness relative to wild type (ratio to wild type); higher = fitter; tRNA-Arg(CCU), competitive growth, 37 C, YPD. In outline:
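Start and end populations of a pooled competition were compared by 100-nucleotide paired-end sequencing of gene amplicons. The Saccharomyces cerevisiae strains carried tRNA-Arg(CCU) gene variants at the native genomic locus, synthesised with a 3% per-site mutation rate at 69 sites, and competed in YPD at 37°C for 24 hours in six parallel replicates. Darwinian fitness relative to wild type was based on the change in genotype frequencies. Genotypes required ≥ 100 starting reads, and estimates < 0.5 were set to 0.5.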
In the case of GUUCCGUUGGCGUAAUGGUAACGCGUCUCGCUCCUACGGAGAAGAGUGCGGGUUCAAGUCCCGUACGGAACG [C30G A37C C46G G56A], the yeast fitness was at most 0.5.
Turning to GUUCCGUUGGCGUAAUGGUAACGCGUCUCGCUCCUAAGGAGAAGACUGCGGGUUCGUGUGCCGUACGGAACG [C30G A57U C60G], the yeast fitness is at most 0.5.
As for GUUCCGUUGGCGUAAUGGUAACGCGUCUCACUCCUAAGGAGAAAACUGCGGGUUCGAGUCCCGUACGGAACG [C30A G44A], the figure is 0.88.
GUUCCGUUGGCGUAAUGGUAACGCGUCUCACUCCUAAGGAGAAGACUGCGGGGUCGAGUGCAGUACGGAUCG [C30A U53G C60G C62A A70U]: the yeast fitness was 0.515.
For GUUCCGUUGGCGUAAUGGUAACGCGUCUCACUCCUAAGGAGAAGACUGCGGGCUCGAGUCCCGUACGGACCG [C30A U53C A70C] the value was 0.506; for GUUCCGUUGGCGUAAUGGUAACGCGUCUCGCUCCUAAGGAGUAGACUGCGCGUUCGAGUCCCGUACGGAACG [C30G A42U G51C], at most 0.5; for GUUCCGUUGGCGUAAUGGUAACGCGUCUCGCUCCUAAGGAGAUGACUCCGGGUUCGAGUCCCGGACGGAACG [C30G A43U G48C U64G], at most 0.5.
For GUUCCGUUGGCGUAAUGGUAACGCGUCUCGCUCCUAAGGAGAAGACUGCGGGUUCGUGUGCCGUUCGGAACG [C30G A57U C60G A65U] the value was 0.531; for GUUCCGUUGGCGUAAUGGUAACGCGUCUCACUCCUAAGGAGAAGACUGCGGGUUCGAGUCCCACACGGAACG [C30A G63A U64C], 0.893.
As for GUUCCGUUGGCGUAAUGGUAACGCGUCUCGCUCCUAAGGUGAAGAUUGCGGGUUCGAGUCCCGUACGGAACG [C30G A40U C46U], the figure is 0.558; as for GUUCCGUUGGCGUAAUGGUAACGCGUCUCACUCCUAAGGAGAAGACUGCGGGUUCGAGUCCCGUACCGAACG [C30A G67C], 0.841.
Turning to GUUCCGUUGGCGUAAUGGUAACGCGUCUCACUCCUAAGGAGAAGACUGCGGGUUCGAGUCCCGUACUGAACG [C30A G67U], the yeast fitness was found to be 0.671.
For GUUCCGUUGGCGUAAUGGUAACGCGUCUCGCUCCUAAGGCGAAGACUGCGGGUUCGAGUCCCGAACGGAACG [C30G A40C U64A] the value was 0.565.
For GUUCCGUUGGCGUAAUGGUAACGCGUCUCGCUCCUAUGGAGAAGACUGCGGGUUCGAGUCUCGUACGGAACG [C30G A37U C61U] the value was at most 0.5.
For GUUCCGUUGGCGUAAUGGUAACGCGUCUCACUCCUAAGGAGAAGACUACGGGUUCGAGUCCCGAAGGGAACG [C30A G48A U64A C66G] the value was 0.611; for GUUCCGUUGGCGUAAUGGUAACGCGUCUCGCUCCUAAGGAGAAGGCUGCGGGUUCGAGUCCCGUACGGAACG [C30G A45G], 0.698.
Take GUUCCGUUGGCGUAAUGGUAACGCGUCUCGCUCCUAGGGAGAAGACUGCGGGUUCGAGUCCCGUGCGGAACG [C30G A37G A65G]: the yeast fitness was at most 0.5.
For GUUCCGUUGGCGUAAUGGUAACGCGUCUCACUCCUAAGGACAAGACUGCGAGUUCGAGUCCCGUACGGAACG [C30A G41C G51A] the value was at most 0.5.
As to GUUCCGUUGGCGUAAUGGUAACGCGUCUCACUCCUAAAGAGAAGACUGCGGAUUAGAGUCCCGUCCGGAACG [C30A G38A G52A C55A A65C], the yeast fitness was at most 0.5.
For GUUCCGUUGGCGUAAUGGUAACGCGUCUCGCUCCUGAGGAGAAGACUGCGGGUUCGUGUCCCGUUUGGAACG [C30G A36G A57U A65U C66U] the value was at most 0.5; for GUUCCGUUGGCGUAAUGGUAACGCGUCUCACUCCUAAGGAGAAACCUGCGGGUUCGAGUCCCGUACGGAUCG [C30A G44A A45C A70U], at most 0.5; for GUUCCGUUGGCGUAAUGGUAACGCGUCUCGCUCCUAAGGAGGAGGCUGCGGGUUCGAGUCCCGUACGGAACG [C30G A42G A45G], at most 0.5.
With GUUCCGUUGGCGUAAUGGUAACGCGUCUCGCUCCUACGGAGAAGAGUGCGGGUUCGAGUCCCGUACGGAACG [C30G A37C C46G], the yeast fitness was at most 0.5.
GUUCCGUUGGCGUAAUGGUAACGCGUCUCACUCCUAAGGAGAAGACUGCGGGUUCGAGUCCCCUACGGAACG [C30A G63C]: the yeast fitness was found to be 0.774.
For GUUCCGUUGGCGUAAUGGUAACGCGUCUCGCUCCUGAGGAGAAGACUGCGGGUUCGUGUCCCGUACGGAACG [C30G A36G A57U] the value was at most 0.5; for GUUCCGUUGGCGUAAUGGUAACGCGUCUCGCUCCUACGGAGAAGGCUGCGGGUUCGAGUCCCGUACGGAACG [C30G A37C A45G], 0.633; for GUUCCGUUGGCGUAAUGGUAACGCGUCUCACUCCUAACGAGAAGACUGCGGGUUCGAGUCACGUACGGAACG [C30A G38C C61A], 0.51.
For GUUCCGUUGGCGUAAUGGUAACGCGUCUCACUCCUAAGGAGAAGACUGCGGGUUCCAGUCCCGUACGGAACG [C30A G56C] the value was 0.639.
As for GUUCCGUUGGCGUAAUGGUAACGCGUCUCACUCCUAAGGAGAAGACUGCGGGUUCAAGUCCCGUACGGAACG [C30A G56A], the figure is 1.04; as for GUUCCGUUGGCGUAAUGGUAACGCGUCUCACUCCUAAGGAGAAGACUGCGGGUUCUAGUCCCGUACGGAACG [C30A G56U], 0.831; as for GUUCCGUUGGCGUAAUGGUAACGCGUCUCGCUCCUAAGGAGAUGACUCCGGGUUAGAGUCCCGUACGGAACG [C30G A43U G48C C55A], 0.557.
Consider GUUCCGUUGGCGUAAUGGUAACGCGUCUCACUCCUAAGGAGAAGACUGCGGAUUCGAGUCCCGUUCGGAACG [C30A G52A A65U], for which the yeast fitness is at most 0.5.
As for GUUCCGUUGGCGUAAUGGUAACGCGUCUCACUCCUAAGGAGAAGACCGCGGGUUCGAGUCCCGUACUGAACG [C30A U47C G67U], the figure is at most 0.5; as for GUUCCGUUGGCGUAAUGGUAACGCGUCUCGCUCCUAAGGGGAAGACUGUGGGUUCGAGUCCCGUACGGAACG [C30G A40G C49U], at most 0.5; as for GUUCCGUUGGCGUAAUGGUAACGCGUCUCACUCCUAAGGAGAAGACUGCGCGUUAGAGUCCCGUAUGGAACG [C30A G51C C55A C66U], at most 0.5.
Take GUUCCGUUGGCGUAAUGGUAACGCGUCUCACUCCUAAGGAGAAGACUGCGGGUUCGAGUCCUAUACGGGACG [C30A C62U G63A A69G]: the yeast fitness is at most 0.5.
For GUUCCGUUGGCGUAAUGGUAACGCGUCUCACUCCUAAGGAGAAGACUGCGGGUUCUAGUCCCGUGCGGAACG [C30A G56U A65G] the value was at most 0.5.
